# Marks after values point to notes of the source that are not given here.
# Assays:
# [1] = tested on: coagulation in hemostasis; assay: Anticoagulant activity, activated partial thromboplastin time; assay type: biochemical; settings: value (range), n = 6
# Summary of the method: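 APTT was measured turbidimetrically on a hemocoagulometer using centrifuged citrated blood. Change is given as percent of control with a range in parentheses, n = 6. Significance was tested against control and reference drugs at p ≤ 0.05 or p ≤ 0.001.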
# [2] = tested on: collagen-induced platelet aggregation; assay: Collagen-induced platelet aggregation; assay type: cell-based
# Summary of the method: (§1)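 Citrated blood was centrifuged, and platelet aggregation was recorded on an aggregometer using a published method. Collagen induced the latent period; ADP induced maximum amplitude and aggregation rate. Changes are given as percent of control, n = 6. Significance was tested against control and reference drugs at p ≤ 0.05 or p ≤ 0.001.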
# [3] = tested on: ADP-induced platelet aggregation; assay: ADP-induced platelet aggregation; assay type: cell-based; settings: pro-aggregation activity versus etamsylate
# Summary of the method: as §1
Compound,APTT (activated partial thromboplastin time) [1],Effect on latent period (in words) [2],Platelet aggregation activity relative to etamsylate [3]
Sodium heparin [reference compound],+20.3 (19.7–21.4)^d percent of control,–,–
"CCc1ccc2c(c1)C(=NNC(=O)C[n+]1ccccc1)C(=O)N2CCn1cnc2c(N)ncnc21.[Cl-] [Compound 3c, 1-[2-(2-{1-[2-(6-Amino-9H-purin-9-yl)ethyl]-5-ethyl-2-oxo-2,3-dihydro-1H-indol-3-ylidene}hydrazinyl)-2-oxoethyl]pyridinium chloride]","+5.3 (4.1–9.6)^c,e percent of control",–,–
"Cc1ccc2c(c1)C(=NNC(=O)C[n+]1cccc(C)c1C)C(=O)N2CCn1cnc2c(N)ncnc21.[Br-] [Compound 3d, 1-[2-(2-{1-[2-(6-Amino-9H-purin-9-yl)ethyl]-5-methyl-2-oxo-2,3-dihydro-1H-indol-3-ylidene}hydrazinyl)-2-oxoethyl]-2,3-dimethylpyridinium bromide]",+2.5 (1.8–4.3)^e percent of control,–,–
"Cc1ccc2c(c1)C(=NNC(=O)C[N+](C)(C)C)C(=O)N2CCn1cnc2c1c(=O)n(C)c(=O)n2C.[Cl-] [Compound 4b, 2-[2-(1-{2-[1,3-Dimethyl-2,6-dioxo-2,3-dihydro-1H-purin-7(6H)-yl]ethyl}-5-methyl-2-oxo-2,3-dihydro-1H-indol-3-ylidene)hydrazinyl]-N,N,N-trimethyl-2-oxoethan-1-aminium chloride]","+7.3 (5.6–9.4)^c,e percent of control",without affecting the latent period,more than twofold
"CC(=O)Oc1ccccc1C(=O)O [Acetylsalicylic acid, reference compound]",+1.1 (0.5–1.9)^e percent of control,–,–
"C[N+](C)(C)CC(=O)NN=C1C(=O)N(CCn2cnc3c(N)ncnc32)c2ccccc21.[Cl-] [Compound 3a, 2-(2-{1-[2-(6-Amino-9H-purin-9-yl)ethyl]-2-oxo-2,3-dihydro-1H-indol-3-ylidene}hydrazinyl)-N,N,N-trimethyl-2-oxoethan-1-aminium chloride]",+3.7 (2.9–5.4)^e percent of control,–,–
"Cn1c(=O)c2c(ncn2CCN2C(=O)C(=NNC(=O)C[N+](C)(C)C)c3ccccc32)n(C)c1=O.[Cl-] [Compound 4a, 2-[2-(1-{2-[1,3-Dimethyl-2,6-dioxo-2,3-dihydro-1H-purin-7(6H)-yl]ethyl}-2-oxo-2,3-dihydro-1H-indol-3-ylidene)hydrazinyl]-N,N,N-trimethyl-2-oxoethan-1-aminium chloride]","+8.4 (7.3–10.4)^c,e percent of control",–,–
"Cc1ccc2c(c1)C(=NNC(=O)C[N+](C)(C)C)C(=O)N2CCn1cnc2c(N)ncnc21.[Cl-] [Compound 3b, 2-(2-{1-[2-(6-Amino-9H-purin-9-yl)ethyl]-5-methyl-2-oxo-2,3-dihydro-1H-indol-3-ylidene}hydrazinyl)-N,N,N-trimethyl-2-oxoethan-1-aminium chloride]","+6.5 (4.9–8.3)^c,e percent of control",–,–

# Source: article PMC9007260 (Russian Journal of Organic Chemistry, 2022)
